# Calls of active or inactive are those of the source. The rule behind the calls is not given here.
# Tests used:
# Prevotella intermedia [1] = assay: Antibacterial activity against Prevotella intermedia ATCC 25611 assessed as growth inhibition at 1.25 to 10 ug/ml after 24 hrs by microplate dilution assay; format: functional, organism-based
# Method in brief: (§1)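 Todd Hewitt broth with hemin (10 μg/mL) and vitamin K (1 μg/mL). 24-h cultures were diluted to OD660 0.2 and mixed 1:1 with serial dilutions in broth (compounds 10 to 1.25 μg/mL; penicillin G 2.5 to 0.00625 μg/mL). Plates were incubated 24 h at 37 °C anaerobically (N2–H2–CO2 75:10:15), then OD660 was read against no-compound control wells. Triplicates were given as mean ± SD; Student's t test was applied when inhibition was ≥20%.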
# Streptococcus mutans [2] = assay: Antibacterial activity against Streptococcus mutans ATCC 25175 assessed as growth inhibition at 1.25 to 10 ug/ml after 24 hrs by microplate dilution assay; format: functional, organism-based
# Streptococcus sobrinus [3] = assay: Antibacterial activity against Streptococcus sobrinus ATCC 33478 assessed as growth inhibition at 1.25 to 10 ug/ml after 24 hrs by microplate dilution assay; format: functional, organism-based
# Streptococcus mutans [4] = assay: Antibacterial activity against Streptococcus mutans ATCC 25175 assessed as growth inhibition at 0.00625 to 2.5 ug/ml after 24 hrs by microplate dilution assay; format: functional, organism-based
# Prevotella intermedia [5] = assay: Antibacterial activity against Prevotella intermedia ATCC 25611 assessed as growth inhibition at 0.00625 to 2.5 ug/ml ug/ml after 24 hrs by microplate dilution assay; format: functional, organism-based; method in brief: as §1
# Fusobacterium nucleatum [6] = assay: Antibacterial activity against Fusobacterium nucleatum ATCC 25586 assessed as growth inhibition at 0.00625 to 2.5 ug/ml ug/ml after 24 hrs by microplate dilution assay; format: functional, organism-based; method in brief: as §1
# Porphyromonas gingivalis [7] = assay: Antibacterial activity against Porphyromonas gingivalis ATCC 33277 assessed as growth inhibition at 0.00625 to 2.5 ug/ml ug/ml after 24 hrs by microplate dilution assay; format: functional; method in brief: as §1
# Streptococcus sobrinus [8] = assay: Antibacterial activity against Streptococcus sobrinus ATCC 33478 assessed as growth inhibition at 0.00625 to 2.5 ug/ml after 24 hrs by microplate dilution assay; format: functional, organism-based
# Streptococcus mutans [9] = assay: Antibacterial activity against Streptococcus mutans ATCC 25175 assessed as growth inhibition at 10 ug/ml after 24 hrs by microplate dilution assay; format: functional, organism-based
# Porphyromonas gingivalis [10] = assay: Antibacterial activity against Porphyromonas gingivalis ATCC 33277 assessed as growth inhibition at 1.25 to 10 ug/ml after 24 hrs by microplate dilution assay; format: functional; method in brief: as §1
# Streptococcus sobrinus [11] = assay: Antibacterial activity against Streptococcus sobrinus ATCC 33478 assessed as growth inhibition at 10 ug/ml after 24 hrs by microplate dilution assay; format: functional, organism-based
# Fusobacterium nucleatum [12] = assay: Antibacterial activity against Fusobacterium nucleatum ATCC 25586 assessed as growth inhibition at 1.25 to 10 ug/ml after 24 hrs by microplate dilution assay; format: functional, organism-based; method in brief: as §1
Structure (SMILES),growth inhibition (GI) (Prevotella intermedia [1]),growth inhibition (GI) (Streptococcus mutans [2]),growth inhibition (GI) (Streptococcus sobrinus [3]),other results
CC(C)=CCc1cc(-c2coc3cc(O)cc(O)c3c2=O)c(O)cc1O,Active,inactive,inactive,
COc1cc2c(c(OC)c1CC=C(C)C)C[C@H](c1ccc(O)cc1O)CO2,Active,inactive,inactive,
CC1(C)S[C@@H]2[C@H](NC(=O)Cc3ccccc3)C(=O)N2[C@H]1C(=O)O,,,,growth inhibition (GI) (Streptococcus mutans [4]): Active; growth inhibition (GI) (Prevotella intermedia [5]): Active; growth inhibition (GI) (Fusobacterium nucleatum [6]): Active; growth inhibition (GI) (Porphyromonas gingivalis [7]): Active; growth inhibition (GI) (Streptococcus sobrinus [8]): Active
COc1c(CC=C(C)C)c(O)cc2c1C[C@H](c1ccc(O)c(CC=C(C)C)c1O)CO2,Active,,,growth inhibition (GI) (Streptococcus mutans [9]): Active; growth inhibition (GI) (Porphyromonas gingivalis [10]): Active; growth inhibition (GI) (Streptococcus sobrinus [11]): Active; growth inhibition (GI) (Fusobacterium nucleatum [12]): Active
COc1cc2c(c(OC)c1CC=C(C)C)C[C@H](C1=CC(=O)C(O)=C(CC=C(C)C)C1=O)CO2,Active,inactive,inactive,
COc1cc2oc(=O)c(-c3ccc(O)cc3O)cc2c(OC)c1CC=C(C)C,Active,inactive,inactive,
COc1c(CC=C(C)C)c(O)cc2oc(=O)c(-c3ccc(O)cc3O)cc12,Active,inactive,inactive,

# Reference: ChEMBL document CHEMBL1926597, “Isoflavonoids and coumarins from Glycyrrhiza uralensis: antibacterial activity against oral pathogens and conversion of isoflavans into isoflavan-quinones during purification” (J Nat Prod, 2011)
